Assay outcomes as filed in PubChem.
An excerpt weighted towards active compounds, which were near 2.3% of everything screened.
EWS-Fli inh – blocks EWS/Fli oncoprotein-driven transcription; A673 NR0B1-luciferase reporter, viability-normalised; inhibition, % at 12.6 µM; 350,000 tested, 0.67% active;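 active = mean inhibition of at least 50% after viability correction, with every replicate also passing that limit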;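 also: firefly luciferase signal divided by Alamar Blue viability fluorescence both relative to DMSO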
Env fusion inh – inhibitors of HIV Env-mediated cell fusion | HeLa-JRFL Env/CEM21 cell fusion, luciferase | inhibition, % at 12.3 µM | 360,000 tested, 1.1% active | AID 651610;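 active = mean replicate inhibition score of at least 50 and every replicate individually at or above 50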;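 also: 0% = plate neutral controls and 100% = maraviroc near 300 nM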
PGC1a acetyl inh – modulators of PGC1a acetylation; U2OS PGC1a acetylation, AlphaScreen anti-acetyl-lysine; with virally co-expressed GCN5 acetyltransferase; inhibition, % at 15.6 µM; 350,000 tested, 0.17% active; AID 651687;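 active = every replicate shows inhibition of at least 40%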;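 also: 0% = neutral control wells and 100% = positive control wells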
FN deposition inh – fibronectin deposition inhibition; AH1F fibroblasts, Alexa488-fibronectin deposition fluorescence, overnight; inhibition, % at 12.6 µM; 350,000 tested, 0.086% active; AID 743247;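 active = mean inhibition across replicates of 30% or more, regardless of how many single replicates reach that level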;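 also: positive control wells lacked labelled fibronectin entirely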
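Measured by – fluorescence 485/525 nm · System – AH1F fibroblast monolayer, labelled fibronectin deposition · Amount – 10000 cells per well · Buffer or medium – serum-reduced DMEM (2% serum) · Doses – single dose, pinned · Also added – fluorescent fibronectin at 24 nM final · Schedule – 1 h cell attachment, overnight exposure to compound and label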
PAX8 reporter – inhibitors of PAX8 transcriptional activity in RMG-I cells; RMG-I TPO-luciferase reporter, SteadyGlo, 24 h; inhibition, % at 12.6 µM; 360,000 tested, 1.2% active; AID 652154;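 active = mean replicate inhibition at least 60% with every replicate also reaching 60%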;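 also: luciferase light reporting Pax8 driven TPO promoter activity; plate controls were median of neutral control wells for no effect and mitoxantrone controls for full effect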
CFTR F508del cor – CFTR F508del correction in bronchial cells | activity (quench increase), % at 7.58 µM | CFBE cells, YFP halide quenching; stimulated with forskolin plus potentiator P3; % fluorescence drop versus neutral controls | 350,000 tested, 0.36% active | AID 720511;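 active = mean added fluorescence quench of at least 8% versus neutral control, with both replicates also reaching 8%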;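 also: cells transiently co-express mutant CFTR-F508del with the halide-sensitive YFP; corrector assay measuring rescue of mutant channel to the surface after 24 h compound exposure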
An asterisk follows results filed as active; i = inactive; . = no result shown; ! = not active in a repeat; [ ] = dose if it differs, or a comment.

SMILES	EWS-Fli inh	Env fusion inh	PGC1a acetyl inh	FN deposition inh	PAX8 reporter	CFTR F508del cor
CCC(=O)Nc1ccc2c(c1)C(=O)N(C)C[C@H](OC)[C@@H](C)CN(C(=O)c1cnccn1)[C@H](C)CO2	-1	.	-10	-10	-12	2
COc1ccccc1-c1cnc2c(c1)C(=O)N([C@H](C)CO)C[C@@H](C)[C@H](CN(C)Cc1cccnc1)O2	0	11[16.7 µM]	-5	-1	.	3
COc1cccc2c1C(=O)c1c(O)c3c(c(O)c1C2=O)CC(O)(C(C)=O)CC3OC1CC(O)C(O)C(C)O1 (stereo not drawn)	22	-185	-5	-6	8	19*
C[C@H](CO)N1C[C@H](C)[C@H](CN(C)C(=O)CC2CC2)Oc2cc(C#CC(C)(C)O)ccc2S1(=O)=O	-5	18[16.7 µM]	3	0	.	-2
CCCN(CCC)Cc1c(C(=O)N/N=C/C(C)=C\c2ccco2)nnn1-c1nonc1N	13	14	.	-14	93*	0
CCC(=O)NC(c1ccc(Cl)cc1Cl)c1ccc2cccnc2c1O (stereo not drawn)	28	-3	16	11	66*	1
CCCNC(=O)N1C[C@H](C)[C@@H](OC)CN(C)C(=O)c2ccc(NS(C)(=O)=O)cc2OC[C@H]1C	0	3[16.7 µM]	-5	-2	.	-2
CC(C)(C)c1nnc(N/N=C/c2cc(Br)ccc2O)n(N)c1=O	.	4	.	14	61*	.
CC(=O)N(C)C[C@@H]1Oc2cc(C3=CCCCC3)ccc2S(=O)(=O)N([C@H](C)CO)C[C@H]1C	-6	6[16.7 µM]	-4	.	.	-4
CCCCCNCc1ccc(Cl)cc1	-4	9	.	-6	3	0
Cc1ccc(S(=O)(=O)N[C@@H]2C=C[C@H](CC(=O)N3CCC(Cc4ccccc4)CC3)O[C@@H]2CO)cc1	1	5[16.7 µM]	19	.	-19	0
COc1ccc2c(c1)OC[C@H]1[C@H]2N2C(=O)CN(Cc3ccc(F)cc3)C(=O)[C@@]2(C)[C@H]1c1ccccc1	8	48	-18	-3	3	4
O=C(NC1Cc2ccccc2C1)[C@@H]1[C@@H](CO)[C@@H]2Cn3c(ccc(C4=CCCCC4)c3=O)[C@@H]2N1CC1CC1	.	.	1	.	4	1
CCOC(=O)[C@H]1[C@H]2COc3ccc(Br)cc3[C@@H]2N2C(=O)N(c3ccccc3)C(=O)[C@@]12C	-4	-31	-6	1	21	0
CCCCCc1ccc(-c2ccc(/C=C/C(=O)O)cc2)nc1	.	1	.	-17	-76	.
CCOc1ccc(C(O)(CCC(C)C)C(CN2CCOCC2)c2ccccc2)cc1 (stereo not drawn)	19	72*	-36	-7	-10	-4
O=[N+]([O-])c1ccc(Sc2ccncn2)c([N+](=O)[O-])c1	33	i	.	5	105*	4
COc1cccc(N(C(=O)c2ccco2)c2nc(-c3sc(NC(=O)c4ccco4)nc3C)cs2)c1	20	44	-1	16	99*	-7
O=C(NC1CCCCC1)C(c1ccccc1F)n1c(=O)c(-c2ccco2)nc2ccccc21 (stereo not drawn)	-7	59*	.	-13	19	-2
CCCC#Cc1ccc([C@H]2[C@H](CO)N3C(=O)CN(C(=O)Nc4cc(F)ccc4F)C[C@@H]23)cc1	2	.	17	.	14	10*
CS(=O)(=O)N1CC(=O)N2[C@H](C1)[C@H](c1ccc(C#Cc3ccc(F)cc3)cc1)[C@@H]2CO	-10	.	5	-1	10	10*
C[C@H]1CN([C@@H](C)CO)C(=O)c2cc(-c3cccc(C#N)c3)cnc2O[C@@H]1CN(C)Cc1ccccc1	-1	-3[16.7 µM]	-2	.	9	-4
C[C@@H]1CCCCO[C@@H](CN(C)C(=O)Nc2cccc3ccccc23)[C@@H](C)CN([C@H](C)CO)C(=O)c2cc(NS(=O)(=O)c3ccccc3)ccc2O1	6	-3[16.7 µM]	0	-5	-9	2
Cc1ccc(C)c(S(=O)(=O)N2CCCCC2CCNC(=O)C(=O)NCc2ccncc2)c1 (stereo not drawn)	16	-115	3	-3	69*	-2
C[C@H](O)C#Cc1ccc([C@H]2[C@@H](CO)N3CCCCN(C(=O)c4ccc(F)cc4)C[C@H]23)cc1	4	.	0	.	4	-2
SMILES	EWS-Fli inh	Env fusion inh	PGC1a acetyl inh	FN deposition inh	PAX8 reporter	CFTR F508del cor
O=[N+]([O-])c1cc(-c2ncccn2)c([N+](=O)[O-])s1	61*	-60	61*	-4	9	-1
N#C[C@H]1[C@H](c2ccc(C#Cc3ccc(F)cc3)cc2)[C@H](CO)N1C(=O)Nc1ccc(F)cc1	9	2[16.7 µM]	2	8	49	1
Cc1cccc([C@@H]2[C@@H]3C(=O)N(Cc4ccccc4)C(=O)[C@@H]3[C@]3(Cc4ccc(Cl)cc4)C(=O)N(c4cccc(Br)c4)C(=O)N23)c1	2	-233	.	-2	4	-3
CO[C@H]1CN(C)C(=O)c2ccc(NC(=O)c3ccc4c(c3)OCO4)cc2OC[C@H](C)N(CC2CC2)C[C@H]1C	-6	.	-1	2	-6	1
C[C@@H]1CN([C@@H](C)CO)C(=O)Cc2cc(NC(=O)C3CC3)ccc2O[C@H]1CN(C)Cc1ccc(-c2ccccc2)cc1	8	5[16.7 µM]	0	.	91*	1
CCCn1c(C2CCCN2c2nc(C)cs2)nc2cc(Cl)c(Cl)cc21 (stereo not drawn)	16	70*	.	-11	8	-2
CCN1CCN(Cc2ccc(NC(=O)c3ccc(C)c(NC(=O)c4cc(-c5ccc(Br)cc5)n[nH]4)c3)cc2C(F)(F)F)CC1	54*	44	-15	0	-2	0
Cc1cccc(Cn2cnc3c(nnn3Cc3ccc(Cl)cc3)c2=O)c1	.	60*	-7	4	.	.
O=C(NCc1cccc(F)c1)[C@H]1[C@H](CO)[C@H]2Cn3c(ccc(-c4ccncc4)c3=O)[C@@H]1N2CC1CC1	-3	.	.	0	0	3
C[C@@H]1CN([C@H](C)CO)S(=O)(=O)c2ccc(C#Cc3ccncc3)cc2O[C@@H]1CN(C)C(=O)C1CCC1	-21	-43[16.7 µM]	-17	-10	.	-6
CCOc1cc(/C=C/C(=O)Nc2ccc(C(=O)NCCN(CC)CC)cc2)ccc1OCC(C)C	55*	7	.	24	78*	-11
COc1ccc([Si](C)(C)[C@@H]2[C@@H](CCO)O[C@]3(C(=O)N4c5c(cc(OC)cc53)C(C)=CC4(C)C)[C@H]2C)cc1	31	90*[16.7 µM]	-9	.	106*	-10
Cc1ccc(-c2cnc3c(Cl)c(C)nn3c2)cc1	53*	-270	0	9	-78	7
Cc1nc([N+](=O)[O-])c(Br)n1CC(=O)c1ccccc1	.	.	-8	.	.	.
COc1ccccc1CNC(=O)C[C@@H]1C[C@H]2c3cc(NC(=O)CC4CC4)ccc3O[C@H]2[C@@H](CO)O1	-10	-18[16.7 µM]	0	-13	11	-4
CCCCCCCCCCCCCCCC[n+]1cccc2ccccc21	89*	74*	.	.	109*	.
Cc1ccc(S(=O)(=O)Nc2ccc3c(c2)C(=O)N([C@@H](C)CO)C[C@@H](C)[C@@H](CN(C)C(=O)Nc2cccc4ccccc24)OCCCC[C@H](C)O3)cc1	-1	24[16.7 µM]	-10	7	10	-1
